Measured values taken from ChEMBL document CHEMBL1649338, “Synthesis of lakshminine and antiproliferative testing of related oxoisoaporphines” (J Nat Prod, 2010).
Calls of active or inactive are those of the source. No cut-off for these calls is given here.

How the values were obtained:
AGS = test: Antiproliferative activity against human AGS cells by MTT assay; assay type: functional, cell-based
Procedure, shortened: (§1)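 Cells were grown in medium with 10% heat-inactivated FBS, penicillin G and streptomycin, and were plated in 96-well plates. One day after seeding, they were exposed for 72 h to 0–100 µM compound (DMSO stock diluted in complete medium, final DMSO 1%). Viability was read by MTT reduction. IC50 values came from fitting the dose-response curves to a sigmoidal model.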

[1] = Antiproliferative activity against human CRL1739 cells by MTT assay; assay type: functional, cell-based; procedure, shortened: as §1
SK-MES-1 = test: Antiproliferative activity against human SKMES1 cells by MTT assay; assay type: functional, cell-based; procedure, shortened: as §1
[2] = (§2) Antiproliferative activity against human HTB-58 cells by MTT assay; assay type: functional, cell-based; procedure, shortened: as §1
J82 = test: Antiproliferative activity against human J82 cells by MTT assay; assay type: functional, cell-based; procedure, shortened: as §1
[3] = (§3) Antiproliferative activity against human HTB-1 cells by MTT assay; assay type: functional, cell-based; procedure, shortened: as §1
MRC5 = test: Antiproliferative activity against human MRC5 cells by MTT assay; assay type: cell-based; procedure, shortened: as §1
[4] = Antiproliferative activity against human CCL171 cells by MTT assay; assay type: cell-based; procedure, shortened: as §1
HTB-58 = test: as §2; assay type: functional, cell-based; procedure, shortened: as §1
HTB-1 = test: as §3; assay type: functional, cell-based; procedure, shortened: as §1

Row | SMILES | IC50 (AGS) | IC50 (SK-MES-1) | IC50 [1] | IC50 [2] | IC50 (J82) | IC50 [3] | Activity (MRC5) | Activity [4] | Activity (SK-MES-1) | Activity (HTB-58) | Activity (J82) | Activity (HTB-1)
1 | COc1cc2c3c(c1[N+](=O)[O-])CCN=C3c1ccccc1C2=O | > 2090 nM | > 2090 nM | > 2090 nM | > 2090 nM | > 2090 nM | > 2090 nM | – | – | – | – | – | –
2 | COc1cc2c3c(nccc3c1[N+](=O)[O-])-c1ccccc1C2=O | 4500 nM | – | 4500 nM | – | – | – | Non-toxic | Non-toxic | inactive | inactive | inactive | inactive
3 | COc1cc2c3c(c1)C(=O)c1ccccc1C3=NCC2 | > 2090 nM | > 2090 nM | > 2090 nM | > 2090 nM | > 2090 nM | > 2090 nM | – | – | – | – | – | –
4 | COc1cc2ccnc3c2c(c1[N+](=O)[O-])C(=O)c1ccccc1-3 | > 2090 nM | > 2090 nM | > 2090 nM | > 2090 nM | > 2090 nM | > 2090 nM | – | – | – | – | – | –
5 | COc1cc2c3c(nccc3c1N)-c1ccccc1C2=O | > 2090 nM | > 2090 nM | > 2090 nM | > 2090 nM | > 2090 nM | > 2090 nM | – | – | – | – | – | –
6 | COc1cc2c3c(c1[N+](=O)[O-])C(=O)c1ccccc1C3=NCC2 | > 2090 nM | > 2090 nM | > 2090 nM | > 2090 nM | > 2090 nM | > 2090 nM | – | – | – | – | – | –

More lines, main results first:

Row | IC50 (AGS) | IC50 (SK-MES-1) | SMILES | IC50 [1] | IC50 [2] | IC50 (J82) | IC50 [3] | Activity (MRC5) | Activity [4] | Activity (SK-MES-1) | Activity (HTB-58) | Activity (J82) | Activity (HTB-1)
7 | > 3000 nM | > 3000 nM | COc1ccc2c(c1)C(=O)c1c(N)c(OC)c(OC)c3ccnc-2c13 [DAURIOXOISOPORPHINE B] | > 3000 nM | > 3000 nM | > 3000 nM | > 3000 nM | – | – | – | – | – | –
8 | > 3000 nM | > 3000 nM | COc1ccc2c(c1)C(=O)c1c(NCCc3ccc(O)cc3)c(OC)cc3ccnc-2c13 [DAURIOXOISOPORPHINE A] | > 3000 nM | > 3000 nM | > 3000 nM | > 3000 nM | – | – | – | – | – | –
9 | > 2090 nM | > 2090 nM | CNc1c(OC)cc2ccnc3c2c1C(=O)c1cc(OC)ccc1-3 [DAURIOXOISOAPORPHINE C] | > 2090 nM | > 2090 nM | > 2090 nM | > 2090 nM | – | – | – | – | – | –
10 | > 2090 nM | > 2090 nM | COc1ccc2c(c1)C(=O)c1c(NCCc3ccc(O)cc3)c(OC)c(OC)c3ccnc-2c13 [TYRAMINOPORPINE] | > 2090 nM | > 2090 nM | > 2090 nM | > 2090 nM | – | – | – | – | – | –
11 | > 2090 nM | > 2090 nM | COc1cc2c3c(nccc3c1)-c1ccccc1C2=O | > 2090 nM | > 2090 nM | > 2090 nM | > 2090 nM | – | – | – | – | – | –
12 | > 2090 nM | > 2090 nM | COc1cc2ccnc3c2c(c1N)C(=O)c1ccccc1-3 [LAKSHMININE] | > 2090 nM | > 2090 nM | > 2090 nM | > 2090 nM | – | – | – | – | – | –
